Tests used:
[1] = molecular target: P-gp expressed in porcine capillaries (Sus scrofa, UniProt K7GMM7); experiment: NBD-CSA transport in porcine brain capillaries; format: cell-based; settings: confocal microscopy, result in words
Outline: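 Porcine brain capillaries incubated with test compound and the fluorescent P-gp substrate NBD-CSA. Transport into the capillary lumen imaged by confocal microscopy (transmitted light, fluorescence, overlay) and quantified by fluorospectrometry. Negative-control capillaries stained with NBD-CSA only, same time course.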

[2] = system: Tg(fli1:EGFP) zebrafish embryos; experiment: Zebrafish embryo in vivo angiogenesis assay
P-gp = P-gp (Homo sapiens, UniProt P08183); experiment: Calcein-AM assay by flow cytometry in CEM/ADR5000 cells; settings: CCRF-CEM and CEM/ADR5000 cells, result in words
P-gp, sequence (P08183 whole entry): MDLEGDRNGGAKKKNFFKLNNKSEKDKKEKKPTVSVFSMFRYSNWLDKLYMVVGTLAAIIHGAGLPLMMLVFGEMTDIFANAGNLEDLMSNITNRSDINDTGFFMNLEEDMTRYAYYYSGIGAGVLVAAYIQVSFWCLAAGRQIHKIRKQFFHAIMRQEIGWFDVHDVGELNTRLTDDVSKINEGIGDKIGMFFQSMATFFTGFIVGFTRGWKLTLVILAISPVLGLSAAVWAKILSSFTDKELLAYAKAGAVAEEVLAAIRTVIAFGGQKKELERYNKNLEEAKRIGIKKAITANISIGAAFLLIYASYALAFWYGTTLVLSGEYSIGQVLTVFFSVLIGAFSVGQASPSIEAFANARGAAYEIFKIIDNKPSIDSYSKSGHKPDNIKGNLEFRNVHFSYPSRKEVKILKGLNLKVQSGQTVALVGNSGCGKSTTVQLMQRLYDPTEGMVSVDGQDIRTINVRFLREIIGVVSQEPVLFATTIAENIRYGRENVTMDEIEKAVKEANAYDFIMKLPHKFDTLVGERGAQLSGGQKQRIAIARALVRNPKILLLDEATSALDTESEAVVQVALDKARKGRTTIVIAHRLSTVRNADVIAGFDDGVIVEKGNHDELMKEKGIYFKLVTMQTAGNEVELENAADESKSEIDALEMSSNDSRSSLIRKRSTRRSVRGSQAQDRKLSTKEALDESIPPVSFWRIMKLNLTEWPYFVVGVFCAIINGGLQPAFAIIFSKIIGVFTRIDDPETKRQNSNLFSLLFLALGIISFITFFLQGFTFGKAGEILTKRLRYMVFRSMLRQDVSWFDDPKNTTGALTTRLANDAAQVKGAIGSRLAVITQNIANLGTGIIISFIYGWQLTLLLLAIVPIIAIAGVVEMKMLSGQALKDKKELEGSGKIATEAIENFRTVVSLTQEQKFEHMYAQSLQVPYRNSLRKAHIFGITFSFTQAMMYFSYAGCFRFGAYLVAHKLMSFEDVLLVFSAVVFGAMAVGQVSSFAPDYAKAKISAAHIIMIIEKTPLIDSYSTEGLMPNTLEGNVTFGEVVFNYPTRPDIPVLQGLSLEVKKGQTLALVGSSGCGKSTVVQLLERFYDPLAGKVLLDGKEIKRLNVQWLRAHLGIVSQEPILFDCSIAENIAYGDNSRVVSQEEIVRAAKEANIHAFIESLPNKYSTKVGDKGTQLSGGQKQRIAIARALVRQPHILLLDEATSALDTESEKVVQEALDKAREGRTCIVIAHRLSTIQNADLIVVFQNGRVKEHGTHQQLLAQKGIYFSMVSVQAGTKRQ

P-gp expressed in porcine capillaries, sequence (K7GMM7 1-1248): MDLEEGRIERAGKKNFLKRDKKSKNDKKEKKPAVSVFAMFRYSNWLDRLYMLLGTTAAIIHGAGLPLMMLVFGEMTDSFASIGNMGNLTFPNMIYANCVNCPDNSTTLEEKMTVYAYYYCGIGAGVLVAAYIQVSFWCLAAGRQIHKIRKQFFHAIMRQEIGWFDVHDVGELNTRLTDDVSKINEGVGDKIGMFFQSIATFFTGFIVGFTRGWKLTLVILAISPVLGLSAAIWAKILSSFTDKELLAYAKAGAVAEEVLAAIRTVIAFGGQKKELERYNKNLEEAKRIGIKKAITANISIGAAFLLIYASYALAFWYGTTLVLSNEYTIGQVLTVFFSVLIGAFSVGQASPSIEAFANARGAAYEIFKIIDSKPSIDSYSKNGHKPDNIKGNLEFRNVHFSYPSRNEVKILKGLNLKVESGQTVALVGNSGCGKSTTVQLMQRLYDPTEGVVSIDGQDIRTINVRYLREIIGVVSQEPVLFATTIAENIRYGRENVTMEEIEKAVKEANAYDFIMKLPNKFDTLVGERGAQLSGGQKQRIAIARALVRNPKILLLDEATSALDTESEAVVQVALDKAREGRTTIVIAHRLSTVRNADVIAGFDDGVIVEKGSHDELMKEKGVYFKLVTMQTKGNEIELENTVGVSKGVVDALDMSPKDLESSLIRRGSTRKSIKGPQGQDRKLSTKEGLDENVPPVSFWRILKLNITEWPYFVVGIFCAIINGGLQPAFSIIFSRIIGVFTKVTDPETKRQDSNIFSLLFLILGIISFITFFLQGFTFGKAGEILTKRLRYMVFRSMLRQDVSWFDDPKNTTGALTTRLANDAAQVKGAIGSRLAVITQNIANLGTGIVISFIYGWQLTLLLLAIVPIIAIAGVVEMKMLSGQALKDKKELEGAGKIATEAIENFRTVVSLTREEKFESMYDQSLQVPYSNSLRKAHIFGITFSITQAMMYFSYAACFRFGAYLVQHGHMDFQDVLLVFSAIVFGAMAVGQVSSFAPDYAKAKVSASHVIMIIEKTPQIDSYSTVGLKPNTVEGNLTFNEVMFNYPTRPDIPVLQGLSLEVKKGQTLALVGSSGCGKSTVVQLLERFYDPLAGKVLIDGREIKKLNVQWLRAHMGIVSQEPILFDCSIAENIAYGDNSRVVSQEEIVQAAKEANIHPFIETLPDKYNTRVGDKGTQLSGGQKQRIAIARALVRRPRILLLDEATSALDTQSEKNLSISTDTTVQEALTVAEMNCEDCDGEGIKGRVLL

Structure (SMILES): C/C=C/C[C@@H](C)C(=O)[C@H]1C(=O)N[C@@H](C(C)C)C(=O)N(C)CC(=O)N(C)[C@@H](CC(C)C)C(=O)N[C@@H](C(C)C)C(=O)N(C)[C@@H](CC(C)C)C(=O)N[C@@H](C)C(=O)N[C@H](C)C(=O)N(C)[C@@H](CC(C)C)C(=O)N(C)[C@@H](CC(C)C)C(=O)N(C)[C@@H](C(C)C)C(=O)N1C [PSC-833]
- Inhibition of luminal P-gp (NBD-CSA transport) [1]: inhibited

Structure (SMILES): Cc1cc(C)c(/C=C2\C(=O)Nc3ccccc32)[nH]1 [SU5416]
- Formation of ISVs at 28 hpf ([2]; 10 μg/ml, 28 hpf, result in words): completely blocked formation of ISVs
- ISV sprouting at 48 hpf ([2]; 10 μg/ml, 48 hpf, compared to control embryos, result in words): sprouted only minimally
- Heart rate ([2]; 10 μg/ml, result in words): not affected
- Oedema ([2]; 10 μg/ml, result in words): rarely observed

Structure (SMILES): C[C@H]1[C@H](OC(=O)CCC(=O)O)O[C@@H]2O[C@@]3(C)CC[C@H]4[C@H](C)CC[C@@H]1[C@@]24OO3 [Artesunate, artesunate]
- Dead = number of dead embryos up to 48 hpf ([2]; 25 μg/ml, N=20 embryos): 1
- Dead = number of dead embryos up to 48 hpf ([2]; 50 μg/ml, N=20 embryos): 1
- Dead = number of dead embryos up to 48 hpf ([2]; 100 μg/ml, N=20 embryos): 1
- Dead = number of dead embryos up to 48 hpf ([2]; 200 μg/ml, N=10 embryos): 1
- Anti-angiogenic effect ([2]; overall assessment over the dose range, result in words): dose-dependent anti-angiogenic effects
- P-gp inhibition (calcein accumulation) (P-gp): do not act as P-gp inhibitors

Structure (SMILES): CC1=CO[C@@H]2O[C@@]3(C)CC[C@H]4[C@H](C)CC[C@@H]1[C@@]24OO3 [Compound 4, anhydrodihydroartemisinin]
- Dead = number of dead embryos up to 48 hpf ([2]; 50 μg/ml, N=10 embryos): 2
- Dead = number of dead embryos up to 48 hpf ([2]; 75 μg/ml, N=10 embryos): 5

Structure (SMILES): C[C@@H]1CC[C@H]2[C@@H](C)C(=O)O[C@@H]3O[C@@]4(C)CC[C@@H]1[C@]32OO4 [Compound 1, artemisinin]
- P-gp inhibition (calcein accumulation) (P-gp): do not act as P-gp inhibitors
